Source: ChEMBL document CHEMBL5576155, “Expanding the chemical space of ester of quinoxaline-7-carboxylate 1,4-di-N-oxide derivatives as potential antitubercular agents” (RSC Med Chem, 2024)

Experiments:
[1] = test system: Mycobacterium tuberculosis; test: Antitubercular activity against Mycobacterium tuberculosis H37Rv assessed as reduction in microbial growth by MABA; type: functional
Method in brief: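 M. tuberculosis H37Rv tested in vitro by modified Alamar blue microplate assay (MABA), with rifampicin and isoniazid as reference drugs. MIC was the lowest drug concentration giving 90% inhibition. Triplicate independent experiments.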

[2] = test system: Mycobacterium tuberculosis; test: Antitubercular activity against Mycobacterium tuberculosis H37Rv assessed as reduction in microbial growth incubated for 10 days under anaerobic condition followed by 28 hrs incubation with aerobic condition further incubated 7 days at 5 % CO2 condition by low-oxygen recovery assay; type: functional; conditions: time 436 hrs
[3] = Cytotoxicity against mouse J774.2 cells assessed as reduction in cell viability by MTT assay; type: toxicity, cell-based
Method in brief: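 Murine macrophage J774.2 grown in RPMI 1640 with 10% FBS, 1% MEM-NEAA and 100 U mL−1 antibiotic–antifungal, at 37 °C, 5% CO2, humidified. Cells washed and plated at 1 × 10^5 per well. Serial-dilution dose–response run in triplicate, with 0.1% DMSO as negative control. Viability read by MTT colorimetric assay. CC50 derived from the dose–response.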

[4] = Selectivity index, ratio of CC50 for cytotoxicity against mouse J774.2 cell to MIC for antibacterial activity against Mycobacterium tuberculosis H37Rv; type: toxicity; conditions: J774.2 cells, read-out: Selectivity Index
Method in brief: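 CC50 was measured in murine macrophage J774.2 cells grown in RPMI 1640 with 10% FBS, 1% MEM-NEAA and antibiotic–antifungal mix at 37 °C, 5% CO2. 1 × 10^5 cells per well received serial dilutions in triplicate, with 0.1% DMSO as negative control. Viability was read by MTT. SI is CC50 over the MABA MIC against H37Rv.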

| Compound | MIC [1] [µM] | MIC [2] [µM] | CC50 [3] [µM] | selectivity ratio [4] |
| --- | --- | --- | --- | --- |
| CCOC(=O)c1ccc2c(c1)[n+]([O-])c(C(=O)c1cccs1)c(C(F)(F)F)[n+]2[O-] | 0.24 | 0.51 |  |  |
| CC(=O)c1c(C(F)(F)F)[n+]([O-])c2ccc(C(=O)OCC(C)C)cc2[n+]1[O-] | 0.7 | 0.94 | 25.4 | 10.2 |
| Cc1ccc(NC(=O)c2c(C)[n+]([O-])c3cc(C(=O)OCC(C)C)ccc3[n+]2[O-])c(C)c1 | > 118 | > 118 | > 200 | 10.2 |
| CCCCOC(=O)c1ccc2c(c1)[n+]([O-])c(C(=O)OCc1ccccc1)c(C)[n+]2[O-] | 0.59 | 1.73 | > 200 | 10.2 |
| CCCCOC(=O)c1ccc2c(c1)[n+]([O-])c(C(=O)OC)c(C)[n+]2[O-] | 0.87 | 5.24 | 46.2 | 10.2 |
| CC(C)OC(=O)c1ccc2c(c1)[n+]([O-])c(C(=O)c1cccs1)c(C(F)(F)F)[n+]2[O-] | 0.19 | 0.54 |  |  |
| CCCCOC(=O)c1ccc2c(c1)[n+]([O-])c(C(=O)OCC)c(C)[n+]2[O-] | 1.38 | 6.24 | > 200 | 10.2 |
| CCCCOC(=O)c1ccc2c(c1)[n+]([O-])c(C(C)=O)c(C(F)(F)F)[n+]2[O-] | 0.62 | 0.97 | > 200 | 10.2 |
| CCCCOC(=O)c1ccc2c(c1)[n+]([O-])c(C(=O)OCC)c(C(F)(F)F)[n+]2[O-] | 0.57 | 0.87 | > 200 | 10.2 |
| Cc1c(C(=O)Nc2ccccc2)[n+]([O-])c2cc(C(=O)OCC(C)C)ccc2[n+]1[O-] | 2.56 | 2.73 | > 200 | 10.2 |
| CC(C)COC(=O)c1ccc2c(c1)[n+]([O-])c(C(=O)c1ccco1)c(C(F)(F)F)[n+]2[O-] | 0.68 | 1.65 | 81.8 | 10.2 |
| Cc1c(C(=O)c2ccccc2)[n+]([O-])c2cc(C(=O)OCC(C)C)ccc2[n+]1[O-] | 0.95 | 2.68 | 34.2 | 10.2 |
| CCCCOC(=O)c1ccc2c(c1)[n+]([O-])c(C(=O)Nc1ccccc1)c(-c1ccccc1)[n+]2[O-] | 3.3 | 9.74 | 44.1 | 10.2 |
| CC(C)COC(=O)c1ccc2c(c1)[n+]([O-])c(C(=O)c1ccccc1)c(C(F)(F)F)[n+]2[O-] | 0.53 | 0.92 |  |  |
| CC(C)COC(=O)c1ccc2c(c1)[n+]([O-])c(C(=O)Nc1ccccc1)c(-c1ccccc1)[n+]2[O-] | 0.57 | 1.49 | > 200 | 10.2 |
| CCCCOC(=O)c1ccc2c(c1)[n+]([O-])c(C(=O)c1cccs1)c(C(F)(F)F)[n+]2[O-] | 0.57 | 0.86 |  |  |

| Compound | MIC [1] [µM] | MIC [2] [µM] | CC50 [3] [µM] | selectivity ratio [4] |
| --- | --- | --- | --- | --- |
| CCCCOC(=O)c1ccc2c(c1)[n+]([O-])c(C(=O)OC(C)(C)C)c(C)[n+]2[O-] | 14.7 | 128 | > 200 | 10.2 |
| CC(C)COC(=O)c1ccc2c(c1)[n+]([O-])c(C(=O)c1cccs1)c(C(F)(F)F)[n+]2[O-] | 0.55 | 0.77 | 43.9 | 10.2 |
| CCCCOC(=O)c1ccc2c(c1)[n+]([O-])c(C(=O)Nc1ccc(Cl)cc1)c(C)[n+]2[O-] | > 117 | > 117 | 50.3 | 10.2 |
| CC(C)COC(=O)c1ccc2c(c1)[n+]([O-])c(C(=O)c1ccc3ccccc3c1)c(C(F)(F)F)[n+]2[O-] | 1.38 | 2.33 |  |  |
| COC(=O)c1c(C)[n+]([O-])c2ccc(C(=O)OCC(C)C)cc2[n+]1[O-] | 0.84 | 2.01 |  |  |
| CC(=O)c1c(C)[n+]([O-])c2ccc(C(=O)OCC(C)C)cc2[n+]1[O-] | 0.94 | 1.82 | 87.2 | 10.2 |
| CCCCOC(=O)c1ccc2c(c1)[n+]([O-])c(C(=O)c1ccc3ccccc3c1)c(C(F)(F)F)[n+]2[O-] | 1.07 | 3.04 | > 200 | 10.2 |
| CCCCOC(=O)c1ccc2c(c1)[n+]([O-])c(C(=O)c1ccccc1)c(C(F)(F)F)[n+]2[O-] | 0.53 | 0.88 | 48.4 | 10.2 |
| Cc1ccc(NC(=O)c2c(C)[n+]([O-])c3ccc(C(=O)OCC(C)C)cc3[n+]2[O-])c(C)c1 | 19.7 | 12.3 | > 200 | 10.2 |
| Cc1c(C(=O)Nc2ccc(Cl)cc2)[n+]([O-])c2cc(C(=O)OCC(C)C)ccc2[n+]1[O-] | 1.63 | 1.86 |  |  |
| CCCCOC(=O)c1ccc2c(c1)[n+]([O-])c(C(=O)Nc1ccc(C)cc1C)c(C)[n+]2[O-] | > 118 | > 118 |  |  |
| CCCCOC(=O)c1ccc2c(c1)[n+]([O-])c(C(C)=O)c(C)[n+]2[O-] | 0.88 | 2.3 | 58.4 | 10.2 |
| CCCCOC(=O)c1ccc2c(c1)[n+]([O-])c(C(=O)c1ccccc1)c(C)[n+]2[O-] | 1.95 | 5.37 | 17.7 | 10.2 |
| NNC(=O)c1ccncc1 [ISONIAZID] | 2.92 | > 933 |  |  |
| CO[C@H]1/C=C/O[C@@]2(C)Oc3c(C)c(O)c4c(O)c(c(/C=N/N5CCN(C)CC5)c(O)c4c3C2=O)NC(=O)/C(C)=C\C=C\[C@H](C)[C@H](O)[C@@H](C)[C@@H](O)[C@@H](C)[C@H](OC(C)=O)[C@@H]1C [RIFAMPIN] | 0.02 | 0.06 |  |  |
